This passage reports folding enthalpy and Tm results from the array DNA melting data of Ke et al. (doi:10.1101/2024.01.08.574731).

Series [1] can be described thus: folding enthalpy; higher = less favourable; fluorescence melt of hairpins on a sequencing array, two-state fit. To be noted: sodium 0.088 M. The method in brief: (§1)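 Library hairpins on a sequenced MiSeq flow cell carried annealed Cy3 and quencher oligos, and their Cy3 fluorescence was imaged in 50 mM Na-HEPES pH 8.0 with 25 mM NaCl, in 2.5 °C steps up to 60 °C. Signals were normalised to Cy3 before quenching and to control constructs. Melting temperature and folding enthalpy were obtained from bootstrapped two-state fits, combined by inverse-variance weighting across four replicates, and the fitted temperatures were then raised by 9.35 °C to match UV melts.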

Series [2] in a line: melting temperature; fluorescence melt of hairpins on a sequencing array, two-state fit, raised by 9.35 °C to match UV melts. To be noted: sodium 0.088 M. The method in brief: as §1

GAAATAGAAATATTTC ((((((....)))))): the folding enthalpy in series [1] was -21.9 kcal/mol. In series [2], the Tm came to 32.7 °C.

In the case of GCTTATCGAAAGATCAGC (((.(((....))).))), in series [1], the folding enthalpy was -25.3 kcal/mol. In series [2], the Tm was 44 °C.

With GGGTTAGCGAAAGCTCCC (((..(((....)))))), in series [1], the folding enthalpy is -23.7 kcal/mol. The Tm in series [2] was determined as 41.8 °C.

For the sequence GATTGCGAAAGCATCATC ((((((....)))..))), the folding enthalpy in series [1] is -10.9 kcal/mol. Further, in series [2], the Tm came to 29.6 °C.

As for GCGACTCGAAAGAGCGC (((.(((....)))))), in series [1], the folding enthalpy is -32.7 kcal/mol. Moreover, the Tm in series [2] came out at 60.4 °C.

On to GGTGCAGCGAAAGCTACC (((..(((....)))))), for which the folding enthalpy in series [1] was -13.6 kcal/mol. In series [2], the Tm was determined as 39.1 °C.

Regarding GATCAATTTTTTGATC ((((((....)))))), in series [1], the folding enthalpy is -35.1 kcal/mol. In addition, in series [2], the Tm was 47.3 °C.

GATCAAAGGATTGATC ((((((....)))))): in series [1], the folding enthalpy is -19.1 kcal/mol. In series [2], the Tm was 40.9 °C.

Regarding CGCGCGGAAACGCTCGCG ((((((....)))..))), in series [1], the folding enthalpy is -23.4 kcal/mol. For the same sequence, in series [2], the Tm was 52.5 °C.

On to GCGTTGCGAAAGCCACGC ((((.((....)).)))), for which the folding enthalpy in series [1] was -36.6 kcal/mol. For the same sequence, in series [2], the Tm came to 66.6 °C.

Regarding GTGAACCGAAAGGTGCAC (((.(((....))).))), the folding enthalpy in series [1] was -39.6 kcal/mol. In series [2], the Tm was 60.7 °C.

Take GGTGTTCGAAAGAAACC (((.(((....)))))): in series [1], the folding enthalpy was -14.1 kcal/mol. For the same sequence, in series [2], the Tm was 34.1 °C.

Regarding CGTATGCGGAAACGCACG (((..(((....)))))), the folding enthalpy in series [1] was -9.53 kcal/mol. For the same sequence, in series [2], the Tm amounted to 40.7 °C.

As to GACGAAGGAAACTTCGCC (.(((((....))))).), the folding enthalpy in series [1] is -16.8 kcal/mol. Besides, the Tm in series [2] came to 43.7 °C.

As for GATCCTATGTAGGATC ((((((....)))))), the folding enthalpy in series [1] is -34.9 kcal/mol. In series [2], the Tm is 54.5 °C.

For the sequence GCACAACGAAAGTTCTGC (((.(((....))).))), the folding enthalpy in series [1] is -26.1 kcal/mol. Further, in series [2], the Tm is 36.8 °C.

As for GCGGATGGAAACACCCGC ((((.((....)).)))), the folding enthalpy in series [1] is -42.9 kcal/mol. The Tm in series [2] is 53 °C.

In the case of GATCTATGGTAGATC ((((((...)))))), the folding enthalpy in series [1] was -28.9 kcal/mol. The Tm in series [2] came out at 36.9 °C.

On to GTCCTAGAAATAGGAC ((((((....)))))), for which the folding enthalpy in series [1] was -36.6 kcal/mol. For the same sequence, in series [2], the Tm came out at 50.6 °C.

For GCGGCCCCCCGC ((((....)))), in series [1], the folding enthalpy is -23.8 kcal/mol. Besides, the Tm in series [2] came out at 55 °C.

Regarding GTAGACCGAAAGGTGTAC (((.(((....))).))), the folding enthalpy in series [1] is -36.3 kcal/mol. Also, the Tm in series [2] is 50.8 °C.

With CGTTCGGAAACGAGCACG ((((((....)))..))), the folding enthalpy in series [1] was -13.2 kcal/mol. The Tm in series [2] amounted to 30.7 °C.

As to GCACGGCGAAAGCAGCGC ((.(.((....)).).)), in series [1], the folding enthalpy was -21.1 kcal/mol. The Tm in series [2] was determined as 57.2 °C.

As to GGCTCAGAAATGAGCC ((((((....)))))), in series [1], the folding enthalpy was -38.9 kcal/mol. The Tm in series [2] came to 67 °C.

Turning to GATCACAATGGTGATC ((((((....)))))), the folding enthalpy in series [1] is -35.1 kcal/mol. The Tm in series [2] was 55.3 °C.

For the sequence GGGAAAGGAAACTTTCTC (.(((((....))))).), the folding enthalpy in series [1] is -20.4 kcal/mol. In series [2], the Tm came out at 38.4 °C.

In the case of GATCTCAATTGAGATC ((((((....)))))), in series [1], the folding enthalpy is -38 kcal/mol. Also, the Tm in series [2] is 53.1 °C.

As for GCCCTAGGAAACTAGAGC ((.((((....)))).)), the folding enthalpy in series [1] is -25 kcal/mol. Further, the Tm in series [2] was found to be 34.3 °C.

Consider GTATCAGGAAACCGATAC (((((.(....).))))), for which, in series [1], the folding enthalpy was -30.7 kcal/mol. For the same sequence, in series [2], the Tm came to 38.1 °C.

Regarding GTGTCAGAAATGACAC ((((((....)))))), the folding enthalpy in series [1] is -35.9 kcal/mol. In series [2], the Tm turned out to be 56.4 °C.

As to GCCATGCGAAAGCTTCGC ((.(.((....)).).)), in series [1], the folding enthalpy was -8.18 kcal/mol. In addition, the Tm in series [2] worked out at 47.3 °C.

For GGACTAGGAAACTAGCCC ((.((((....)))).)), the folding enthalpy in series [1] is -24.5 kcal/mol. Moreover, in series [2], the Tm amounted to 42.1 °C.

Consider GAGGCCCGAAAGGGCTC (((.(((....)))))), for which, in series [1], the folding enthalpy is -9.95 kcal/mol. Besides, the Tm in series [2] is 57.9 °C.

On to GGTTCGGGAAACTGAGCC ((.((.(....).)).)), for which, in series [1], the folding enthalpy was -27.1 kcal/mol. In series [2], the Tm was found to be 39.3 °C.

As to GCGTTTCCGAAAGGACGC (((..(((....)))))), in series [1], the folding enthalpy was -24.5 kcal/mol. For the same sequence, in series [2], the Tm stood at 49.7 °C.

On to GAAAGACGAAAGTCTTC (((.(((....)))))), for which, in series [1], the folding enthalpy is -12.6 kcal/mol. Further, the Tm in series [2] turned out to be 44.3 °C.

For the sequence GATCACGATCGTGATC ((((((....)))))), the folding enthalpy in series [1] was -47.4 kcal/mol. Moreover, the Tm in series [2] stood at 59.6 °C.
